The text below walks through data of ChEMBL document CHEMBL3351782, “Synthesis and biological evaluation of glaucocalyxin A derivatives as potential anticancer agents” (Eur J Med Chem, 2014).

The IC50 is the concentration that gives 50% inhibition. Read a high IC50 as lower potency.

Series [1] can be described thus: Stability in 80% rat plasma assessed as parent compound remaining at 1 uM at 37 degC after 24 hrs by HPLC method. The settings on record: read-out: Stability. In kind it is ADME, cell-free. Summed up: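 Thawed rat plasma was diluted to 80% v/v with 0.1 M PBS, pH 7.4. Compound was spiked from DMSO stock (1% v/v DMSO final) and held at 37 °C. Aliquots were quenched with two volumes of acetonitrile and centrifuged at 4 °C, 10,000 g, 10 min. Supernatants were run on HPLC with external standard; the result is percent parent remaining at 24 h, mean ± SD, n = 3.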

Series [2] concerns KB. Nature of the series: Prodrug conversion in human KB cells lysates assessed as formation of cysteine conjugates at 500 uM in presence of 10 mM cysteine by LC-HRMS method. Format: ADME, cell-based, Lysate. In outline:
(§1)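 KB cells (5 × 10^6) were lysed by freeze/thaw. DMSO stock prepared just before use was added to lysate already containing cysteine, with DMSO matched in controls, and incubated at 37 °C. Aliquots taken at 30 min and 1 h were mixed with two volumes of acetonitrile and centrifuged (4 °C, 10,000 g, 10 min). They were analysed by LC-HRMS in positive mode using a water + 0.1% formic acid/methanol gradient.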

The subject of series [3] is KB. Kind of series: Prodrug conversion in human KB cells lysates assessed as glaucocalyxin A formation at 500 uM in presence of 10 mM cysteine by LC-HRMS method. Format: ADME, cell-based, Lysate. Summed up:
as §1

For series [4], the system named is KB. Nature of the series: Induction of apoptosis in human KB cells assessed as viable cells level at 10 uM after 48 hrs by Annexin V and propidium iodide staining based flow cytometry (reference value: 84.3%). Format: functional. Summed up:
(§2)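 KB cells were plated in 6-well plates at 2.5 × 10^5 cells/mL and treated for 48 h. Adherent and floating cells were pooled, washed twice in PBS and stained with Annexin V and PI in binding buffer for 20 min at room temperature. Samples were read immediately on a FACSCalibur; untreated cells served as control. Values are means ± SE of at least three independent experiments.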
(A flow cytometer gives signals particle by particle.)

Series [5] concerns KB. Nature of the series: Induction of apoptosis in human KB cells assessed as early apoptotic cells level at 40 uM after 48 hrs by Annexin V and propidium iodide staining based flow cytometry (reference value: 7.69%). Format: functional. In outline: as §2
For series [6], the system named is KB. Kind of series: Antiproliferative activity against human KB cells after 48 hrs by MTT assay. Format: functional, cell-based. Summed up: (§3)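 Cells were seeded at 3 × 10^3 per well and exposed 24 h later, while growing exponentially, to compounds at final concentrations of 1.25 to 40 for 48 h. MTT (5 mg/mL in PBS) was then added for 6 h. The medium was aspirated, the formazan dissolved in DMSO and absorbance read at 570 nm. Survival is relative to untreated cells; IC50 comes from triplicate wells in at least three independent experiments.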
For orientation: Tetrazolium dyes change colour on reduction, which living cells bring about.

The test system of another series is B16. Kind of series: Antiproliferative activity against mouse B16 cells after 48 hrs by MTT assay. Conditions: B16, 48 h. Format: functional, cell-based. Summed up:
as §3

In series [7] the test system is KB. Nature of the series: Induction of apoptosis in human KB cells assessed as early apoptotic cells level at 20 uM after 48 hrs by Annexin V and propidium iodide staining based flow cytometry (reference value: 7.69%). Format: functional. Summed up: as §2
Series [8] can be described thus: Antiproliferative activity against human SGC7901 cells after 48 hrs by MTT assay. Format: functional, cell-based. The settings on record: SGC-7901, 48 h. Summed up:
as §3

For series [9], the system named is KB. Kind of series: Induction of apoptosis in human KB cells assessed as necrotic cells level at 20 uM after 48 hrs by Annexin V and propidium iodide staining based flow cytometry (reference value: 3.64%). Format: functional. In outline: as §2
The test system of series [10] is KB. Nature of the series: Induction of apoptosis in human KB cells after 48 hrs by Annexin V and propidium iodide staining based flow cytometry. Format: functional, cell-based. Summed up: as §2
For series [11], the system named is KB. Nature of the series: Induction of apoptosis in human KB cells assessed as necrotic cells level at 10 uM after 48 hrs by Annexin V and propidium iodide staining based flow cytometry (reference value: 3.64%). Format: functional. In outline:
as §2

A further series deals with A549. Nature of the series: Antiproliferative activity against human A549 cells after 48 hrs by MTT assay. Conditions: A549, 48 h. In kind it is functional, cell-based. Summed up: as §3
Series [12] is described as follows: Chemical stability in 10 mM pH 7.4 PBS buffer assessed as parent compound remaining at 1 uM at 37 degC after 24 hrs by HPLC method. Format: physicochemical. Conditions: read-out: Stability. In outline:
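DMSO stock was diluted into pre-warmed 10 mM PBS, pH 7.4, with 1% v/v DMSO final, and incubated at 37 °C. Aliquots were taken at set times and injected directly onto reversed-phase HPLC (ODS column, water + 0.1% TFA eluent, external standard). The result is percent parent remaining after 24 h, mean ± SD, n = 3.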

The nature of series [13]: Antiproliferative activity against human HL60 cells after 48 hrs by MTT assay. Conditions: HL-60, 48 h. Format: functional, cell-based. Summed up:
as §3

Series [14] has as its system KB. Nature of the series: Induction of apoptosis in human KB cells assessed as late apoptotic cells level at 10 uM after 48 hrs by Annexin V and propidium iodide staining based flow cytometry (reference value: 4.4%). In kind it is functional. In outline:
as §2

Series [15] deals with KB. Kind of series: Induction of apoptosis in human KB cells assessed as early apoptotic cells level at 10 uM after 48 hrs by Annexin V and propidium iodide staining based flow cytometry (reference value: 7.69%). In kind it is functional. In outline: as §2
The subject of series [16] is KB. Nature of the series: Induction of apoptosis in human KB cells assessed as viable cells level at 40 uM after 48 hrs by Annexin V and propidium iodide staining based flow cytometry (reference value: 84.3%). In kind it is functional. In outline: as §2
Series [17] concerns KB. Kind of series: Induction of apoptosis in human KB cells assessed as necrotic cells level at 40 uM after 48 hrs by Annexin V and propidium iodide staining based flow cytometry (reference value: 3.64%). Format: functional. Summed up: as §2
The nature of series [18]: Antiproliferative activity against human SMMC7721 cells after 48 hrs by MTT assay. In kind it is functional, cell-based. The settings on record: SMMC-7721, 48 h. Summed up:
as §3

In series [19] the test system is KB. Kind of series: Induction of apoptosis in human KB cells assessed as late apoptotic cells level at 20 uM after 48 hrs by Annexin V and propidium iodide staining based flow cytometry (reference value: 4.4%). Format: functional. Summed up:
as §2

Series [20] relates to KB. Kind of series: Induction of apoptosis in human KB cells assessed as late apoptotic cells level at 40 uM after 48 hrs by Annexin V and propidium iodide staining based flow cytometry (reference value: 4.4%). In kind it is functional. In outline:
as §2

A short description of series [21]: Antiproliferative activity against human HL7702 cells after 48 hrs by MTT assay. The settings on record: L02, 48 h. Format: cell-based. In outline: as §3
Series [22] has as its system KB. Kind of series: Induction of apoptosis in human KB cells assessed as viable cells level at 20 uM after 48 hrs by Annexin V and propidium iodide staining based flow cytometry (reference value: 84.3%). In kind it is functional. Summed up:
as §2

The subject of series [23] is KB. Kind of series: Induction of apoptosis in human KB cells assessed as necrotic cells level at 5 uM after 48 hrs by Annexin V and propidium iodide staining based flow cytometry (reference value: 3.23%). Format: functional. In outline:
as §2

Series [24] relates to KB. Nature of the series: Induction of apoptosis in human KB cells assessed as viable cells level at 20 uM after 48 hrs by Annexin V and propidium iodide staining based flow cytometry (reference value: 87.4%). Format: functional. Summed up: as §2
Series [25] concerns KB. Nature of the series: Induction of apoptosis in human KB cells assessed as late apoptotic cells level at 20 uM after 48 hrs by Annexin V and propidium iodide staining based flow cytometry (reference value: 2.26%). In kind it is functional. Summed up: as §2
The test system of series [26] is KB. Nature of the series: Induction of apoptosis in human KB cells assessed as early apoptotic cells level at 10 uM after 48 hrs by Annexin V and propidium iodide staining based flow cytometry (reference value: 7.08%). Format: functional. In outline:
as §2

Series [27] deals with KB. Kind of series: Induction of apoptosis in human KB cells assessed as viable cells level at 10 uM after 48 hrs by Annexin V and propidium iodide staining based flow cytometry (reference value: 87.4%). In kind it is functional. Summed up: as §2
Series [28] has as its system KB. Kind of series: Induction of apoptosis in human KB cells assessed as late apoptotic cells level at 10 uM after 48 hrs by Annexin V and propidium iodide staining based flow cytometry (reference value: 2.26%). In kind it is functional. Summed up:
as §2

In series [29] the test system is KB. Kind of series: Induction of apoptosis in human KB cells assessed as early apoptotic cells level at 5 uM after 48 hrs by Annexin V and propidium iodide staining based flow cytometry (reference value: 7.08%). In kind it is functional. In outline:
as §2

Series [30] relates to KB. Kind of series: Induction of apoptosis in human KB cells assessed as late apoptotic cells level at 5 uM after 48 hrs by Annexin V and propidium iodide staining based flow cytometry (reference value: 2.26%). Format: functional. Summed up: as §2
Series [31] concerns KB. Kind of series: Retention time of the compound in human KB cells lysates treated with 500 uM in presence of 10 mM cysteine by LC-HRMS method.
The subject of series [32] is KB. Kind of series: Induction of apoptosis in human KB cells assessed as necrotic cells level at 20 uM after 48 hrs by Annexin V and propidium iodide staining based flow cytometry (reference value: 3.23%). Format: functional. Summed up:
as §2

For series [33], the system named is KB. Kind of series: Induction of apoptosis in human KB cells assessed as viable cells level at 5 uM after 48 hrs by Annexin V and propidium iodide staining based flow cytometry (reference value: 87.4%). In kind it is functional. Summed up:
as §2

The test system of series [34] is KB. Nature of the series: Induction of apoptosis in human KB cells assessed as early apoptotic cells level at 20 uM after 48 hrs by Annexin V and propidium iodide staining based flow cytometry (reference value: 7.08%). In kind it is functional. In outline: as §2
Series [35] deals with KB. Kind of series: Induction of apoptosis in human KB cells assessed as necrotic cells level at 10 uM after 48 hrs by Annexin V and propidium iodide staining based flow cytometry (reference value: 3.23%). In kind it is functional. In outline:
as §2

In the case of `Cc1ccc(NCC2C(=O)[C@@]34[C@H](O)C[C@@H]5C(C)(C)C(=O)CC[C@@]5(C)[C@@H]3CC[C@@H]2[C@H]4O)cc1` (stereo partly drawn), the remaining at 24 h, 1 µM in [1] is 86.4%; in series [12], 104%. Further, in the series with KB [2], the Retention_time turned out to be 2.52 min. Besides, the Drug metabolism entry in the series on KB [3] is “metabolite_detected”. Further, the Activity in the series with KB [4] was 77.9%; with KB [5], 23.4%; with KB [7], 20.5%; in the series on KB [9] it was 4.13%; with KB [10], “Dose-dependent effect”; in the series on KB [11], 3.19%. Besides, the Activity with KB [14] came to 4.46%; in the series on KB [15], 14.5%; in the series on KB [16], 49%; in the series with KB [17] it was 11.9%; in the series with KB [19] it was 5.42%; in the series with KB [20], 15.6%. The Activity with KB [22] came to 69.9%. Also, the IC50 was determined as 7.22 µM in the series with KB [6]; 8.54 µM in the series with B16; 16.1 µM in [8]; 10.6 µM in the series on A549; 8.92 µM in series [13]; 12.2 µM in series [18]. This compound had an IC50 in series [21] of 21.1 µM.

In the case of `C=C1C(=O)[C@@]23[C@H](O)C[C@@H]4C(C)(C)C(=O)CC[C@@]4(C)[C@@H]2CC[C@@H]1[C@H]3O` [GLAUCOCALYXIN A], the remaining at 24 h, 1 µM came out at 24.2% in series [1] and 109% in series [12]. The Retention_time stood at 2.42 min in the series with KB [2] and 5.75 min with KB [31]. Besides, the Activity is 4.95% in the series on KB [23]; 43.9% in the series on KB [24]; 19% in the series on KB [25]; “Dose-dependent effect” in the series with KB [10]; 14.3% in the series on KB [26]; 76.1% in the series with KB [27]. The Activity in the series on KB [28] is reported as 6.89%; with KB [29], 10.7%; in the series on KB [30], 3.69%; in the series on KB [32], 3.59%; in the series with KB [33], 80.6%; in the series with KB [34], 33.4%. For the same compound, the Activity in the series with KB [35] is recorded as 2.69%. Besides, the IC50 in the series on KB [6] came out at 6.47 µM; with B16, 4.84 µM; in series [8] it was 11.7 µM; with A549 it was 7.5 µM; in series [13], 5.52 µM; in series [18], 8.11 µM. This compound yielded an IC50 in series [21] of 8.62 µM.
